Experimental data as given in the M2OR odorant receptor database.

How the values were obtained:
Conditions in all cases: stereoisomer not certain
[1] = target: T1, UniProt E9PXN3
T1 sequence (whole entry): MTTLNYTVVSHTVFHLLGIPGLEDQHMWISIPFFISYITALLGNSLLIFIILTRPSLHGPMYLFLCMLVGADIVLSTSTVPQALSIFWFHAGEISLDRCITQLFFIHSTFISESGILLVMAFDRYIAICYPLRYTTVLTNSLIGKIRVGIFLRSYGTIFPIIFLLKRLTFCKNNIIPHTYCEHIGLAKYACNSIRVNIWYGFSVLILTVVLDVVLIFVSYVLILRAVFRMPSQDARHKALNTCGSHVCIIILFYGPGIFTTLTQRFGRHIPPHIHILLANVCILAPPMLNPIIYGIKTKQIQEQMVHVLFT
In short: (§1)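 Transient luciferase assays in mammalian cell lines were common, though methods varied by source. The values come from published papers and their supplementary material, with extra details from the original authors when needed. Responsive refers to a measured signal the original authors judged statistically different from baseline, and non-responsive (inactive) to the remainder.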

[2] = target: T2, UniProt E9PZ66
T2 sequence (whole entry): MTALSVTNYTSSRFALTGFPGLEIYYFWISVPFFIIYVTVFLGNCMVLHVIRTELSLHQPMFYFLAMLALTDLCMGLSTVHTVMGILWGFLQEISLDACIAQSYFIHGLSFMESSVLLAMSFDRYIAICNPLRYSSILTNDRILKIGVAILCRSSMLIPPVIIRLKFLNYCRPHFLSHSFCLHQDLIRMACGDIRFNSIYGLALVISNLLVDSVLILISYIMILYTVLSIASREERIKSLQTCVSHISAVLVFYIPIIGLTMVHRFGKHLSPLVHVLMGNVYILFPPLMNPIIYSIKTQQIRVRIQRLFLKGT
In short: as §1

[3] = target: T3, UniProt E9Q4X7
T3 sequence (whole entry): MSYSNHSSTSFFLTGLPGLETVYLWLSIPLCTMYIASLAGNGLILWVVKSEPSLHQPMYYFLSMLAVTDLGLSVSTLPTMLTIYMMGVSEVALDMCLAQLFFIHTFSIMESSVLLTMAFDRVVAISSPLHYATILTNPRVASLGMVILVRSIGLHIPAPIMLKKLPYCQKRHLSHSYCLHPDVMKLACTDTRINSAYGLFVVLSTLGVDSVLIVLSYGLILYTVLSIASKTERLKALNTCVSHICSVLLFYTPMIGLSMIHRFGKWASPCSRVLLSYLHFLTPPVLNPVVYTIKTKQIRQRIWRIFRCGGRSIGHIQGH
In short: as §1

[4] = target: T4, UniProt E9Q546
T4 sequence (whole entry): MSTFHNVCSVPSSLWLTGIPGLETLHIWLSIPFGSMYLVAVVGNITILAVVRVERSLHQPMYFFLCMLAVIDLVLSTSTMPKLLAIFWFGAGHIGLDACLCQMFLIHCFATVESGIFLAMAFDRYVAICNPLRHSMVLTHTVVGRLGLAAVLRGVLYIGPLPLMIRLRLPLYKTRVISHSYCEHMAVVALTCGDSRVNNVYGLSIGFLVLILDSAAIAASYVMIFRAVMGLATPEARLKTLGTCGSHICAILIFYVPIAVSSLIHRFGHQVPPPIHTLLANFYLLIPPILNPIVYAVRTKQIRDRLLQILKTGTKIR
In short: as §1

[5] = target: T5, UniProt E9Q6Z7
T5 sequence (whole entry): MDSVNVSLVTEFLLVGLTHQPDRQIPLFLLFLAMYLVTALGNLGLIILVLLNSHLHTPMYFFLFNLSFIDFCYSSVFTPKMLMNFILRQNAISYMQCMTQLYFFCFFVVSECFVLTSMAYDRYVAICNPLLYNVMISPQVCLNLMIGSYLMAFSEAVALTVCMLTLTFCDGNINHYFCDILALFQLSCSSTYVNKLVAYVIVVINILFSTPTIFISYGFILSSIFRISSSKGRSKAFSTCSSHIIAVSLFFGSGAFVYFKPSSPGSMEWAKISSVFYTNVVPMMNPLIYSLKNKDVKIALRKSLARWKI
In short: as §1

[6] = target: T6, UniProt K7N609
T6 sequence (whole entry): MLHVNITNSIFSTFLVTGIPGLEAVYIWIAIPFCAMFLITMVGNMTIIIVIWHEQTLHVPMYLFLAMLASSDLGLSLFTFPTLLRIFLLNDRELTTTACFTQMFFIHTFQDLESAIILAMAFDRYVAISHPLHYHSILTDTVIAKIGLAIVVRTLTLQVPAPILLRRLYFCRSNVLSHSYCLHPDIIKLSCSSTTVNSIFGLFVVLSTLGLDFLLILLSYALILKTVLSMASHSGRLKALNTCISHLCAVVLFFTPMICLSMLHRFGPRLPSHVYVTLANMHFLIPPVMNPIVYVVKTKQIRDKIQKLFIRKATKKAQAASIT
In short: as §1

[7] = target: T7, UniProt E9QAT7
T7 sequence (whole entry): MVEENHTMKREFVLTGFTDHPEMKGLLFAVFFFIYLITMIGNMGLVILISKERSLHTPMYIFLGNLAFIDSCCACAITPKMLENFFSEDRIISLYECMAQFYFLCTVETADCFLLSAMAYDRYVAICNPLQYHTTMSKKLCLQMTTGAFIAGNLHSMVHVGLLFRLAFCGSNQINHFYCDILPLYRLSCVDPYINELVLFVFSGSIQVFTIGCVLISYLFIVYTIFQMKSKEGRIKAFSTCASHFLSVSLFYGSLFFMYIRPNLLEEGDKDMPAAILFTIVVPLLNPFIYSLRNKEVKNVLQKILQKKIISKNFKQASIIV
In short: as §1
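Note: active if original authors judged signal statistically different from baseline.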

CCCCCCCCCO
odorant receptor agonist call [1]: inactive
odorant receptor agonist call [2]: inactive
odorant receptor agonist call [3]: inactive
odorant receptor agonist call [4]: inactive
odorant receptor agonist call [5]: inactive
odorant receptor agonist call [6]: inactive

OCCCCCCCCCO
odorant receptor agonist call [2]: inactive
odorant receptor agonist call [3]: inactive
odorant receptor agonist call [4]: inactive
odorant receptor agonist call [5]: inactive

CCCCCC(=Cc1ccccc1)C(OC)OC
odorant receptor agonist call [2]: inactive
odorant receptor agonist call [3]: inactive
odorant receptor agonist call [4]: inactive
odorant receptor agonist call [5]: inactive

Cc1c(C)c(C)c(C=O)c(C)c1C
odorant receptor agonist call [2]: inactive
odorant receptor agonist call [3]: inactive
odorant receptor agonist call [4]: inactive
odorant receptor agonist call [5]: inactive

C1CCOCC1
odorant receptor agonist call [2]: inactive
odorant receptor agonist call [3]: inactive
odorant receptor agonist call [4]: inactive
odorant receptor agonist call [5]: inactive

CCSCC
odorant receptor agonist call [2]: inactive
odorant receptor agonist call [3]: inactive
odorant receptor agonist call [4]: inactive
odorant receptor agonist call [5]: inactive

O=C([O-])CCCCCCCC(=O)[O-].[H+].[H+]
odorant receptor agonist call [1]: inactive
odorant receptor agonist call [2]: inactive
odorant receptor agonist call [3]: inactive
odorant receptor agonist call [4]: inactive
odorant receptor agonist call [5]: inactive

C=CC(=C)CCC=C(C)C
odorant receptor agonist call [2]: inactive
odorant receptor agonist call [3]: inactive
odorant receptor agonist call [4]: inactive
odorant receptor agonist call [5]: inactive

CCCCC=O
odorant receptor agonist call [1]: inactive
odorant receptor agonist call [2]: inactive
odorant receptor agonist call [3]: inactive
odorant receptor agonist call [4]: inactive
odorant receptor agonist call [5]: inactive

Cc1ccc(C(C)C)cc1
odorant receptor agonist call [2]: inactive
odorant receptor agonist call [3]: inactive
odorant receptor agonist call [4]: inactive
odorant receptor agonist call [5]: inactive

CCCCCCCCO
odorant receptor agonist call [1]: inactive
odorant receptor agonist call [2]: inactive
odorant receptor agonist call [3]: inactive
odorant receptor agonist call [4]: inactive
odorant receptor agonist call [5]: inactive
odorant receptor agonist call [6]: inactive

O=C(O)CCCCCBr
odorant receptor agonist call [1]: inactive
odorant receptor agonist call [2]: inactive
odorant receptor agonist call [3]: inactive
odorant receptor agonist call [4]: inactive
odorant receptor agonist call [5]: inactive

CSSCc1ccco1
odorant receptor agonist call [2]: inactive
odorant receptor agonist call [3]: inactive
odorant receptor agonist call [4]: inactive
odorant receptor agonist call [5]: inactive

CCCC(C)=O
odorant receptor agonist call [1]: inactive
odorant receptor agonist call [4]: inactive
odorant receptor agonist call [6]: inactive

C=C(C)C1CCC(C)C(O)C1 (configuration not stated)
odorant receptor agonist call [2]: inactive
odorant receptor agonist call [3]: inactive
odorant receptor agonist call [4]: inactive
odorant receptor agonist call [5]: inactive

Cc1ccc(OC(=O)C(C)C)cc1
odorant receptor agonist call [2]: inactive
odorant receptor agonist call [3]: inactive
odorant receptor agonist call [4]: inactive
odorant receptor agonist call [5]: inactive

CCCCCC(C=O)=Cc1ccccc1
odorant receptor agonist call [2]: inactive
odorant receptor agonist call [3]: inactive
odorant receptor agonist call [4]: inactive
odorant receptor agonist call [5]: inactive

CC(C)=C1CCC(C)CC1=O (configuration not stated)
odorant receptor agonist call [2]: inactive
odorant receptor agonist call [3]: inactive
odorant receptor agonist call [4]: inactive
odorant receptor agonist call [5]: inactive

CCCCCCC(C)O (configuration not stated)
odorant receptor agonist call [2]: inactive
odorant receptor agonist call [3]: inactive
odorant receptor agonist call [4]: inactive
odorant receptor agonist call [5]: active

CCC=CCCCCC=O
odorant receptor agonist call [2]: inactive
odorant receptor agonist call [3]: inactive
odorant receptor agonist call [4]: inactive
odorant receptor agonist call [5]: inactive

CCCC(C)C(=O)OCC (configuration not stated)
odorant receptor agonist call [2]: inactive
odorant receptor agonist call [3]: inactive
odorant receptor agonist call [4]: inactive
odorant receptor agonist call [5]: inactive

C=CC(=C)CCC=C(C)CCC=C(C)C
odorant receptor agonist call [2]: inactive
odorant receptor agonist call [3]: inactive
odorant receptor agonist call [4]: inactive
odorant receptor agonist call [5]: inactive

Cc1occc1SSc1ccoc1C
odorant receptor agonist call [2]: inactive
odorant receptor agonist call [3]: inactive
odorant receptor agonist call [4]: inactive
odorant receptor agonist call [5]: inactive

O=C(O)C1CCC1
odorant receptor agonist call [2]: inactive
odorant receptor agonist call [3]: inactive
odorant receptor agonist call [4]: inactive
odorant receptor agonist call [5]: inactive

OCCc1ccccc1
odorant receptor agonist call [2]: inactive
odorant receptor agonist call [3]: inactive
odorant receptor agonist call [4]: inactive
odorant receptor agonist call [5]: inactive

CCCCCCCOC(=O)C(C)C
odorant receptor agonist call [2]: inactive
odorant receptor agonist call [3]: inactive
odorant receptor agonist call [4]: inactive
odorant receptor agonist call [5]: inactive

CC(CC=O)CCCC(C)(C)O (configuration not stated)
odorant receptor agonist call [2]: inactive
odorant receptor agonist call [3]: inactive
odorant receptor agonist call [4]: inactive
odorant receptor agonist call [5]: inactive

C=C(C)C1CC=C(C)CC1 (configuration not stated)
odorant receptor agonist call [2]: inactive
odorant receptor agonist call [3]: inactive
odorant receptor agonist call [4]: inactive
odorant receptor agonist call [5]: inactive

CCCCCCCCOC=O
odorant receptor agonist call [2]: inactive
odorant receptor agonist call [3]: inactive
odorant receptor agonist call [4]: inactive
odorant receptor agonist call [5]: inactive

CCc1ccccc1O
odorant receptor agonist call [2]: inactive
odorant receptor agonist call [3]: inactive
odorant receptor agonist call [4]: inactive
odorant receptor agonist call [5]: inactive

CC=CC(=O)C1=C(C)CCCC1(C)C
odorant receptor agonist call [2]: inactive
odorant receptor agonist call [3]: inactive
odorant receptor agonist call [4]: inactive
odorant receptor agonist call [5]: inactive

Cc1ccccc1OC(=O)C(C)C
odorant receptor agonist call [2]: inactive
odorant receptor agonist call [3]: inactive
odorant receptor agonist call [4]: inactive
odorant receptor agonist call [5]: inactive

CC1CCC(C(C)C)C(=O)C1 (configuration not stated)
odorant receptor agonist call [2]: inactive
odorant receptor agonist call [3]: inactive
odorant receptor agonist call [4]: inactive
odorant receptor agonist call [5]: inactive

CCCCCOC(=O)CCC
odorant receptor agonist call [2]: inactive
odorant receptor agonist call [3]: inactive
odorant receptor agonist call [4]: inactive
odorant receptor agonist call [5]: inactive

CCCCCCC(C=O)=Cc1ccccc1
odorant receptor agonist call [2]: inactive
odorant receptor agonist call [3]: inactive
odorant receptor agonist call [4]: inactive
odorant receptor agonist call [5]: inactive

CSSSC
odorant receptor agonist call [2]: inactive
odorant receptor agonist call [3]: inactive
odorant receptor agonist call [4]: inactive
odorant receptor agonist call [5]: inactive

C=CC(C)=CCC=C(C)CCC=C(C)C
odorant receptor agonist call [2]: inactive
odorant receptor agonist call [3]: inactive
odorant receptor agonist call [4]: inactive
odorant receptor agonist call [5]: inactive

CC(=O)C1(C)CC2=C(CCCC2(C)C)CC1C (configuration not stated)
odorant receptor agonist call [2]: inactive
odorant receptor agonist call [3]: inactive
odorant receptor agonist call [4]: inactive
odorant receptor agonist call [5]: inactive

CCC=CCCC=CC=O
odorant receptor agonist call [2]: inactive
odorant receptor agonist call [3]: inactive
odorant receptor agonist call [4]: inactive
odorant receptor agonist call [5]: inactive

Cc1ccc(C(C)C)c(O)c1
odorant receptor agonist call [2]: inactive
odorant receptor agonist call [3]: inactive
odorant receptor agonist call [4]: inactive
odorant receptor agonist call [5]: inactive

CCCCCCC(=O)OCCCC
odorant receptor agonist call [2]: inactive
odorant receptor agonist call [3]: inactive
odorant receptor agonist call [4]: inactive
odorant receptor agonist call [5]: inactive

CC(=O)OCc1ccc2c(c1)OCO2
odorant receptor agonist call [2]: inactive
odorant receptor agonist call [3]: inactive
odorant receptor agonist call [4]: inactive
odorant receptor agonist call [5]: inactive

CCCCCCCCCCOC(C)=O
odorant receptor agonist call [2]: inactive
odorant receptor agonist call [3]: inactive
odorant receptor agonist call [4]: inactive
odorant receptor agonist call [5]: inactive

CCCCCC(C)O (configuration not stated)
odorant receptor agonist call [2]: inactive
odorant receptor agonist call [3]: inactive
odorant receptor agonist call [4]: inactive
odorant receptor agonist call [5]: inactive

CCC(C)O (configuration not stated)
odorant receptor agonist call [2]: inactive
odorant receptor agonist call [3]: inactive
odorant receptor agonist call [4]: inactive
odorant receptor agonist call [5]: inactive

CCc1occc(=O)c1O
odorant receptor agonist call [2]: inactive
odorant receptor agonist call [3]: inactive
odorant receptor agonist call [4]: inactive
odorant receptor agonist call [5]: inactive

COc1ccccc1
odorant receptor agonist call [2]: inactive
odorant receptor agonist call [3]: inactive
odorant receptor agonist call [4]: inactive
odorant receptor agonist call [5]: inactive

CCc1nccnc1CC
odorant receptor agonist call [2]: inactive
odorant receptor agonist call [3]: inactive
odorant receptor agonist call [4]: inactive
odorant receptor agonist call [5]: inactive
odorant receptor agonist call [7]: active

C=C1C2CCC(C2)C1(C)C (configuration not stated)
odorant receptor agonist call [2]: inactive
odorant receptor agonist call [3]: inactive
odorant receptor agonist call [4]: inactive
odorant receptor agonist call [5]: inactive

CCCCCCC=CC=O
odorant receptor agonist call [2]: inactive
odorant receptor agonist call [3]: inactive
odorant receptor agonist call [4]: inactive
odorant receptor agonist call [5]: inactive
